ChEMBL document CHEMBL1123026, “Preparation and antiarthritic and analgesic activity of 4,5-diaryl-2-(substituted thio)-1H-imidazoles and their sulfoxides and sulfones” (1985)

How the values were obtained:
Assay type in all cases: functional
[1] = tested on: Mus musculus; assay: Effective dose by mouse phenyl-p-benzoquinone writhing (PQW)assay after peroral administration; activity value ranges from (0.68-2.89); conditions: po
[2] = tested on: Mus musculus; assay: Effective dose by mouse phenyl-p-benzoquinone writhing (PQW)assay after peroral administration; activity value ranges from (3.2-12.3); conditions: po
Method in brief: (§1)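 Fasted (17-21 h) female white mice, 5-20 per double-blind test, dosed orally with compound suspended in 1% methylcellulose. 0.20 mL aqueous 0.01% phenyl-p-benzoquinone given i.p. 6 min before a 10-min observation for stretching/writhing. ED50 (dose protecting 50% of mice) calculated by the moving-average method.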

[3] = tested on: Mus musculus; assay: Effective dose by mouse phenyl-p-benzoquinone writhing (PQW)assay after peroral administration; activity value ranges from (20.2-79.4); conditions: po; method in brief: as §1
[4] = tested on: Rattus norvegicus; assay: Effective dose determined against rat adjuvant arthritis after peroral administration; conditions: po
Method in brief: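 Male Lewis rats (130-150 g) given 0.1 mL Mycobacterium butyricum adjuvant (5 mg/mL in mineral oil) s.c. into the right hind paw; arthritis developed for 2 weeks. Groups of 10 matched for severity were dosed orally by gavage in PVA-acacia vehicle (10 mL/kg) for 7 days. Uninjected left paw volume was measured the day after the last dose. Percent decrease was calculated vs arthritic and nonarthritic controls. ED50 was read from a visually fitted semilog dose-response line.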

[5] = tested on: Mus musculus; assay: Effective dose by mouse phenyl-p-benzoquinone writhing (PQW)assay after peroral administration; activity value ranges from (20.0-101.0); conditions: po; method in brief: as §1
[6] = tested on: Mus musculus; assay: Effective dose by mouse phenyl-p-benzoquinone writhing (PQW)assay after peroral administration; activity value ranges from (0.23-1.22); conditions: po
[7] = tested on: Mus musculus; assay: Effective dose by mouse phenyl-p-benzoquinone writhing (PQW)assay after peroral administration; activity value ranges from (10.2-45.9); conditions: po; method in brief: as §1
[8] = tested on: Rattus norvegicus; assay: Decrease in rat paw volume was evaluated at dose 100 mg/kg
Method in brief: (§2)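 Male Lewis rats (130-150 g) got 0.1 mL adjuvant (heat-killed Mycobacterium butyricum, 5 mg/mL in mineral oil) subplantar in the right hind paw and were left 2 weeks. Groups of 10 matched for severity were dosed orally by gavage (PVA-acacia vehicle, 10 mL/kg) for 7 days. Uninjected left hind paw volume was read the next day. % decrease = (arthritic control − treated)/(arthritic − nonarthritic control) × 100; Student's t-test.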

[9] = tested on: Mus musculus; assay: Effective dose determined by mouse phenyl-p-benzoquinone writhing (PQW) assay after peroral administration; conditions: po; method in brief: as §1
[10] = tested on: Rattus norvegicus; assay: Decrease in paw volume by the effect of compound at a dose 100 mg/kg; method in brief: as §2
[11] = tested on: Mus musculus; assay: Effective dose by mouse phenyl-p-benzoquinone writhing (PQW)assay after peroral administration; activity value ranges from (2.5 - 8.9); conditions: po; method in brief: as §1
[12] = tested on: Mus musculus; assay: Effective dose by mouse phenyl-p-benzoquinone writhing (PQW)assay after peroral administration; activity value ranges from (0.07-0.50); conditions: po
[13] = tested on: Mus musculus; assay: Effective dose by mouse phenyl-p-benzoquinone writhing (PQW)assay after peroral administration; activity value ranges from (38.0-118.0); conditions: po; method in brief: as §1
[14] = tested on: Mus musculus; assay: Effective dose by mouse phenyl-p-benzoquinone writhing (PQW)assay after peroral administration; 11.4-59.4; conditions: po
[15] = tested on: Mus musculus; assay: Effective dose by mouse phenyl-p-benzoquinone writhing (PQW)assay after peroral administration; activity value ranges from (0.09 - 0.86); conditions: po
[16] = tested on: Mus musculus; assay: Effective dose by mouse phenyl-p-benzoquinone writhing (PQW)assay after peroral administration; activity value ranges from (7.7-33.2); conditions: po; method in brief: as §1
[17] = tested on: Mus musculus; assay: Effective dose by mouse phenyl-p-benzoquinone writhing (PQW)assay after peroral administration; 15.5-103; conditions: po
[18] = tested on: Mus musculus; assay: Effective dose by mouse phenyl-p-benzoquinone writhing (PQW)assay after peroral administration; activity value ranges from (20.0-81.0); conditions: po; method in brief: as §1
[19] = tested on: Mus musculus; assay: Effective dose by mouse phenyl-p-benzoquinone writhing (PQW)assay after peroral administration; activity value ranges from (15.0-77.0); conditions: po; method in brief: as §1
[20] = tested on: Mus musculus; assay: Effective dose by mouse phenyl-p-benzoquinone writhing (PQW)assay after peroral administration; 16.7-121.5; conditions: po
[21] = tested on: Mus musculus; assay: Effective dose by mouse phenyl-p-benzoquinone writhing (PQW)assay after peroral administration; activity value ranges from (4.9-8.7); conditions: po; method in brief: as §1
[22] = tested on: Mus musculus; assay: Effective dose by mouse phenyl-p-benzoquinone writhing (PQW)assay after peroral administration; activity value ranges from (16.2-99); conditions: po; method in brief: as §1
[23] = tested on: Mus musculus; assay: Effective dose by mouse phenyl-p-benzoquinone writhing (PQW)assay after peroral administration; activity value ranges from (0.37-1.52); conditions: po
[24] = tested on: Rattus norvegicus; assay: Decrease in paw volume by the effect of compound at a dose of 80 mg/kg; method in brief: as §2
[25] = tested on: Mus musculus; assay: Effective dose by mouse phenyl-p-benzoquinone writhing (PQW)assay after peroral administration; activity value ranges from (4.8-25.4); conditions: po; method in brief: as §1
[26] = tested on: Mus musculus; assay: Effective dose by mouse phenyl-p-benzoquinone writhing (PQW)assay after peroral administration; 20.6-296.0; conditions: po

O=S(=O)(c1nc(-c2ccc(F)cc2)c(-c2ccc(F)cc2)[nH]1)C(F)F
ED50 [1]: 1.4 mg/kg

O=S(=O)(c1nc(-c2ccc(Cl)cc2)c(-c2ccc(F)cc2)[nH]1)C(F)(F)C(F)F
ED50 [2]: 6.3 mg/kg

COc1ccccc1-c1nc(S(=O)(=O)C(F)(F)C(F)F)[nH]c1-c1ccccc1OC
ED50 [3]: 40 mg/kg
ED50 [4]: > 9 mg/kg

O=S(=O)(c1nc(-c2ccc(Cl)cc2)c(-c2ccc(C(F)(F)F)cc2)[nH]1)C(F)(F)C(F)F
ED50 [5]: 45 mg/kg

COc1ccc(-c2nc(S(=O)(=O)C(F)(F)CF)[nH]c2-c2ccc(OC)cc2)cc1
ED50 [6]: 0.53 mg/kg

O=[N+]([O-])c1ccc(-c2[nH]c(S(=O)(=O)C(F)(F)C(F)F)nc2-c2ccc(F)cc2)cc1
ED50 [7]: 21.6 mg/kg
ED50 [4]: 0.37 mg/kg

CSc1nc(-c2ccccc2)c(-c2ccccc2)[nH]1
Decrease [8]: 20%
ED50 [9]: > 100 mg/kg

C[S+]([O-])c1nc(-c2ccccc2)c(-c2ccccc2)[nH]1 (centres undefined)
Decrease [10]: 33%
ED50 [9]: > 100 mg/kg

[O-][S+](c1nc(-c2ccccc2)c(-c2ccccc2)[nH]1)C(F)(F)C(F)F (centres undefined)
ED50 [11]: 4.7 mg/kg

O=S(=O)(c1nc(-c2ccc(F)cc2)c(-c2ccc(F)cc2)[nH]1)C(F)(F)F
ED50 [4]: 0.016 mg/kg
ED50 [12]: 0.19 mg/kg

COc1cccc(-c2nc(S(=O)(=O)C(F)(F)C(F)F)[nH]c2-c2cccc(OC)c2)c1
ED50 [13]: 67 mg/kg

C=CCSc1nc(-c2ccc(OC)cc2)c(-c2ccc(OC)cc2)[nH]1
ED50 [14]: 26 mg/kg
ED50 [4]: 20 mg/kg

COc1ccc(-c2[nH]c(S(=O)(=O)C(F)(F)C(F)F)nc2-c2ccc(F)cc2)cc1
ED50 [15]: 0.28 mg/kg
ED50 [4]: 1.7 mg/kg

O=S(=O)(c1nc(-c2ccc(Cl)c(Cl)c2)c(-c2ccccc2)[nH]1)C(F)(F)F
ED50 [16]: 16 mg/kg
ED50 [4]: 0.35 mg/kg

CCCSc1nc(-c2ccc(OC)cc2)c(-c2ccc(OC)cc2)[nH]1
ED50 [17]: 40 mg/kg

[O-][S+](c1nc(-c2ccc(F)cc2)c(-c2ccc(F)cc2)[nH]1)C(F)(F)F (centres undefined)
ED50 [18]: 40 mg/kg
ED50 [4]: 0.06 mg/kg

COc1ccc(-c2nc([S+]([O-])CSC)[nH]c2-c2ccc(OC)cc2)cc1 (centres undefined)
ED50 [19]: 34 mg/kg
ED50 [4]: 28 mg/kg

COc1ccc(-c2nc(SC(F)(F)C(F)F)[nH]c2-c2ccc(OC)cc2)cc1
ED50 [20]: 45 mg/kg
ED50 [4]: 4.5 mg/kg

O=S(=O)(c1nc(-c2ccc(Cl)c(Cl)c2)c(-c2ccccc2)[nH]1)C(F)(F)C(F)F
ED50 [21]: 6.5 mg/kg
ED50 [4]: 0.22 mg/kg

CCC[S+]([O-])c1nc(-c2ccc(OC)cc2)c(-c2ccc(OC)cc2)[nH]1 (centres undefined)
ED50 [22]: 40 mg/kg
ED50 [4]: 15 mg/kg

O=S(=O)(c1nc(-c2ccccc2)c(-c2ccccc2)[nH]1)C(F)(F)F
ED50 [23]: 0.75 mg/kg

COc1ccc(-c2nc(S(=O)(=O)CS(C)(=O)=O)[nH]c2-c2ccc(OC)cc2)cc1
ED50 [9]: > 130 mg/kg
Decrease [24]: 43%

O=S(=O)(c1nc(-c2ccc(Cl)cc2)c(-c2ccc(Cl)cc2)[nH]1)C(F)(F)C(F)F
ED50 [25]: 11 mg/kg
ED50 [4]: 0.18 mg/kg

FC(F)Sc1nc(-c2ccc(Cl)cc2)c(-c2ccc(Cl)cc2)[nH]1
ED50 [26]: 78 mg/kg
